The source of these data is ChEMBL document CHEMBL2203159, “Synthesis and structure-activity relationships of fibrate-based analogues inside PPARs” (Bioorg Med Chem Lett, 2012).

For test [1], the target named is T1, Peroxisome proliferator-activated receptor alpha (Homo sapiens, UniProt Q07869).
T1 sequence (Q07869 whole entry): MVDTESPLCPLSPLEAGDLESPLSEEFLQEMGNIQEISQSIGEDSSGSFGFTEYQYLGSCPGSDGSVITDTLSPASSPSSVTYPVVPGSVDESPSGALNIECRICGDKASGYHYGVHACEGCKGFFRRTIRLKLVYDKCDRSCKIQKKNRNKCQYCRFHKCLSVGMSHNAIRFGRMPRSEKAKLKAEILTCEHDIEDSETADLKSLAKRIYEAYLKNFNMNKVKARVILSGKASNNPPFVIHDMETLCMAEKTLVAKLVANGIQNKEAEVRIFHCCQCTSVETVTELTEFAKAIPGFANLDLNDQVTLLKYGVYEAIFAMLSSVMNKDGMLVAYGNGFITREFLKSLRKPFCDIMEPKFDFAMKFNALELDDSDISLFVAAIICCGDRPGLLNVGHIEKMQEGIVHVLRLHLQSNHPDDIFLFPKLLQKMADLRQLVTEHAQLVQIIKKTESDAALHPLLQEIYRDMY
Nature of the test: Transactivation of human GAL4-fused PPARalpha ligand binding domain transfected in HEK293 cells after 18 hrs by dual luciferase reporter gene assay. Format: cell-based. In short, it runs like this:
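HEK293 cells carried a GAL4–PPAR chimera and a GAL4-responsive luciferase reporter in a transactivation assay. Compounds were tested at 1 to 150 µM in at least two separate experiments, and results are given ± SEM.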
(A reporter such as luciferase makes a cellular process visible.)

Test [2] concerns the target T2, Peroxisome proliferator-activated receptor alpha (Homo sapiens) (UniProt Q07869).
T2 sequence (whole entry): T1 sequence (Q07869 whole entry)
As to the kind of experiment: Transactivation of human GAL4-fused PPARalpha ligand binding domain transfected in HEK293 cells at 150 uM after 18 hrs by dual luciferase reporter gene assay relative to clofibric acid. Format: cell-based. In a few lines:
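This is a GAL4–PPAR transactivation assay in HEK293 cells with a GAL4-responsive luciferase reporter, run in at least two separate experiments. Efficacy is the percentage of the maximum fold induction obtained with the reference agonist clofibric acid. Results are given ± SEM.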

Test [3] has as its target T3, Peroxisome proliferator-activated receptor gamma (Homo sapiens, UniProt P37231).
T3 sequence (P37231 whole entry): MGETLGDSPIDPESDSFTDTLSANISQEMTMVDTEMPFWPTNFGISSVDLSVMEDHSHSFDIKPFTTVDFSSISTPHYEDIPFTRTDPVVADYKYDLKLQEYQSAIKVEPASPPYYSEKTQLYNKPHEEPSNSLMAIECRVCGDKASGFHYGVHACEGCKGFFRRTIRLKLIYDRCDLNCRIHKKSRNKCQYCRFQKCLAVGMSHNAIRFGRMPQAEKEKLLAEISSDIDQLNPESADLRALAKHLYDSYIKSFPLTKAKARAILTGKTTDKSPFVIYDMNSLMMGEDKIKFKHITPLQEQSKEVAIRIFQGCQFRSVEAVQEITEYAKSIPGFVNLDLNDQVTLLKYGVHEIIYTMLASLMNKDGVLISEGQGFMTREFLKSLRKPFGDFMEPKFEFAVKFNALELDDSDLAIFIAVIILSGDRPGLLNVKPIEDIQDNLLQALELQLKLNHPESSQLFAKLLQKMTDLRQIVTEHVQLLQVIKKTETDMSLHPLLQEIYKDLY
Nature of the test: Transactivation of human GAL4-fused PPARgamma ligand binding domain transfected in HEK293 cells after 18 hrs by dual luciferase reporter gene assay. Type of test: cell-based.

The target in test [4] is T2, Peroxisome proliferator-activated receptor alpha (Homo sapiens). As to the kind of experiment: Transactivation of PPARalpha in human HepG2 cells assessed as increase in CPT1A mRNA expression after 48 hrs by RT-qPCR analysis. For orientation: Real-time PCR tracks product formation cycle by cycle.

Broadly, the EC50 is the concentration giving half of the maximal effect. Regarding `CC(C)(Oc1ccc(CCOc2nc3ccccc3s2)cc1)C(=O)O`, the EC50 was found to be 18.3 µM in test [1] (read-out: EC50) and 39.3 µM in test [3] (read-out: EC50). The %max in test [2] is 169%.
Take `CC(C)(Oc1ccc(COc2ccc(Oc3ccccc3)cc2)cc1)C(=O)O`: the EC50 entry in test [1] (hek293) was “Not Active”; in test [3] (read-out: EC50) it was 0.8 µM.
On to `CC(C)(Oc1ccc(COc2ccc(C(=O)/C=C/c3ccccc3)cc2)cc1)C(=O)O`, for which the EC50 entry in test [1] (hek293) and in test [3] (hek293) was “Not Active” in each case.
Take `CC(C)(Oc1ccc(CO)cc1)C(=O)O`: the concentration giving a half-maximal response (EC50) was 34.5 µM in test [1] (read-out: EC50) and 30 µM in test [3] (read-out: EC50). The same molecule gave a %max in test [2] of 119%.
Regarding `CC(C)(Oc1ccc(CCCO)cc1)C(=O)O`, the results for the EC50 in test [1] (read-out: EC50) and in test [3] (hek293) were 30.6 µM and “Not Active”, respectively. The molecule further gave a %max in test [2] of 181%.
Turning to `CC(C)(Oc1ccc(CCOc2ccc(Oc3ccccc3)cc2)cc1)C(=O)O`, the concentration giving a half-maximal response (EC50) result in test [1] (hek293) is “Not Active”; in test [3] (read-out: EC50), 6.9 µM.
Taken in the same sequence, the figures for `CC(C)(Oc1ccc(CCOc2ccc(C(=O)c3ccccc3)cc2)cc1)C(=O)O` were “Not Active” and 54.6 µM.
As to `CC(C)(Oc1ccc(CCOc2ccc(/C=C/c3ccccc3)cc2)cc1)C(=O)O`, the figures for the EC50 in test [1] (read-out: EC50) and in test [3] (read-out: EC50) were 11.6 µM and 12.6 µM, respectively. This molecule displayed a %max in test [2] of 81%.
`CC(C)(Oc1ccc(CCCOc2ccc(/C=C/c3ccccc3)cc2)cc1)C(=O)O`: the 50% effective concentration (EC50) turned out to be 9.9 µM in test [1] (read-out: EC50) and 0.8 µM in test [3] (read-out: EC50). In test [2], the %max worked out at 125%.
Take `CC(C)(Oc1ccc(CCOc2ccc(/N=N/c3ccccc3)cc2)cc1)C(=O)O`: the EC50 in test [1] (read-out: EC50) turned out to be 0.6 µM; in test [3] (read-out: EC50), 1.4 µM. The %max in test [2] was 158%. Besides, the Activity result in test [4] was “Dose-dependent effect”.
With `CC(C)(Oc1ccc(CCO)cc1)C(=O)O`, the EC50 is 75.1 µM in test [1] (read-out: EC50) and “Not Active” in test [3] (hek293). In test [2], this molecule returned a %max of 94%.
Take `CC(C)(Oc1ccc(COc2ccc(C(=O)c3ccccc3)cc2)cc1)C(=O)O`: the EC50 result was “Not Active” in test [1] (hek293) and 5.4 µM in test [3] (read-out: EC50).
Taken in the same sequence, the figures for `CC(C)(Oc1ccc(CCCOc2ccc(C(=O)c3ccccc3)cc2)cc1)C(=O)O` were “Not Active” and 5.8 µM.
Regarding `CC(C)(Oc1ccc(COc2ccc(/C=C/c3ccccc3)cc2)cc1)C(=O)O`, the figures for the EC50 in test [1] (read-out: EC50) and in test [3] (read-out: EC50) were 40.5 µM and 6 µM, respectively. This molecule came in with a %max in test [2] of 156%.
In the case of `CC(C)(Oc1ccc(CCCOc2nc3ccccc3s2)cc1)C(=O)O`, the EC50 turned out to be 45.8 µM in test [1] (read-out: EC50) and 7.9 µM in test [3] (read-out: EC50). In addition, the %max in test [2] amounted to 100%.
In the same order, the values of `CC(C)(Oc1ccc(COc2nc3ccccc3s2)cc1)C(=O)O` are 44.6 µM, 32 µM and 125%.
In the case of `CC(C)(Oc1ccc(Cl)cc1)C(=O)O` [CLOFIBRIC ACID], in test [3] (hek293), the EC50 result was “Not Active”.
Regarding `CC(C)(Oc1ccc(CCCOc2ccc(/N=N/c3ccccc3)cc2)cc1)C(=O)O`, the concentration for a half-maximal effect (EC50) in test [1] (read-out: EC50) was determined as 42.8 µM; in test [3] (read-out: EC50), 10 µM. In addition, the %max in test [2] came out at 81%.
As for `CC(C)(Oc1ccc(CCCOc2ccc(Oc3ccccc3)cc2)cc1)C(=O)O`, the EC50 result in test [1] (hek293) is “Not Active”; in test [3] (read-out: EC50), 75.2 µM.
As for `CC(C)(Oc1ccc(CCCOc2ccc(C(=O)/C=C/c3ccccc3)cc2)cc1)C(=O)O`, the half-maximal effective concentration (EC50) entry was “Not Active” in test [1] (hek293) and 0.8 µM in test [3] (read-out: EC50).
On to `CCc1ccc(CCOc2ccc(CC3SC(=O)NC3=O)cc2)nc1` (configuration not stated) [PIOGLITAZONE], for which the half-maximal effective concentration (EC50) entry in test [1] (hek293) is recorded as “Not Active”.
Regarding `CC(C)(Oc1ccc(CCOc2ccc(C(=O)/C=C/c3ccccc3)cc2)cc1)C(=O)O`, the EC50 was found to be 64 µM in test [1] (read-out: EC50) and 5.9 µM in test [3] (read-out: EC50). In test [2], this molecule registered a %max of 118%.
Turning to `CC(C)(Oc1ccc(COc2ccc(/N=N/c3ccccc3)cc2)cc1)C(=O)O`, in test [1] (read-out: EC50), the EC50 came to 5.6 µM. This molecule gave a %max in test [2] of 350%.
